From ChEMBL document CHEMBL1135562, “Cyclic acid anhydrides as a new class of potent, selective and non-peptidic inhibitors of geranylgeranyl transferase” (Bioorg Med Chem Lett, 2002) come the findings set out here.

In general, IC50 refers to the concentration needed to halve the response being measured.

Test [1] deals with T1, Protein farnesyltransferase (Homo sapiens, UniProt P49354+P49356). The test is described as follows: In vitro inhibition of farnesyl-protein transferase. It counts as protein-complex assay. In a few lines:
(§1)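 Recombinant human FPTase; substrate recombinant human wild-type H-Ras with [1-(n)-3H]farnesylpyrophosphate (555 GBq/mmol). Enzyme activity is the [3H]farnesyl transferred to Ras, measured by filter binding. IC50 is the concentration giving 50% inhibition of specific activity, fitted by non-linear regression to a dose–response curve.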

Test [2] has as its target T2, Geranylgeranyl transferase type I (Homo sapiens, UniProt P49354+P53609). The test is described as follows: In vitro inhibition of geranylgeranyl-protein transferase type-I. It counts as protein-complex assay. In a few lines:
(§2)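 Recombinant human GGPTase-I; substrate recombinant human H-Ras CVLL with [1-(n)-3H]geranylgeranylpyrophosphate (615 GBq/mmol). Activity is the [3H]geranylgeranyl transferred to Ras, measured by filter binding. IC50 is the concentration inhibiting specific activity by 50%, derived by non-linear regression fit to a dose–response curve.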

Test [3] addresses T3, Protein farnesyl/geranylgeranyl transferase (Homo sapiens) (UniProt P49354+P49356+P53609). In words: Ratio of human Farnesyltransferase to human Geranylgeranyl transferase type I activity as IC50; 900:500. The test is classed as protein-complex assay.
Test [4] in a line: In vitro inhibition of geranylgeranyl-protein transferase type-II. Also noted: species or system Homo sapiens.
The target in test [5] is T3, Protein farnesyl/geranylgeranyl transferase (Homo sapiens). The test is described as follows: Ratio of human Farnesyltransferase to human Geranylgeranyl transferase type I activity as IC50; 166:252. The test is classed as protein-complex assay.
Test [6] concerns the target T1, Protein farnesyltransferase. The test is described as follows: In vitro inhibition of Farnesyltransferase. The test is classed as protein-complex assay. In a few lines:
as §1

The target in test [7] is T2, Geranylgeranyl transferase type I. In words: In vitro inhibition of Geranylgeranyl transferase type I. It counts as protein-complex assay. In a few lines: as §2

In the case of `CCCCCCCCC/C=C/CC1CC(=O)OC1=O` (configuration not stated), the IC50 in test [1] was over 1000 µM; in test [2], 401 µM.

Take `CC(C)=CCC/C(C)=C/C=C1\CCC(C(=O)O)C(C(=O)O)C1` (configuration not stated): the IC50 in test [1] was over 1000 µM; in test [2] it was 420 µM.

Take `CCCCCCCCCCCC(=O)OC(=O)CCCCCCCCCCC` [DODECANOIC ANHYDRIDE]: the concentration for half-maximal inhibition (IC50) in test [1] was 854 µM; in test [2], 229 µM.

`COC(=O)C1CC=C(CCC=C(C)C)CC1C(=O)OC` (configuration not stated): the Ratio in test [3] was determined as 1.8.

`CC(C)=CCC/C(C)=C/CCC1=CCC2C(=O)OC(=O)C2C1` (configuration not stated) [listing 1 of 2 here]: the figures for the IC50 in test [1] and in test [2] were 190 µM and 136 µM, respectively.

In the case of `CC(C)=CCCC1=CCC2C(=O)OC(=O)C2C1` (configuration not stated), the 50% inhibitory concentration (IC50) is 449 µM in test [1] and 40.2 µM in test [2].

On to `CC(C)=CCCC1=CCC(C(=O)O)C(C(=O)O)C1` (configuration not stated), for which the IC50 in test [1] is over 1000 µM; in test [2], 900 µM.

Regarding `CC(C)CCCC(C)CCCC(C)CCCC1=CCC2C(=O)OC(=O)C2C1` (configuration not stated), the IC50 was over 1000 µM in test [1] and 20.8 µM in test [2].

For the molecule `CCCCCCCCC/C=C/CC(CC(=O)O)C(=O)O` (configuration not stated), the IC50 in test [1] was 402 µM; in test [2] it was over 1000 µM.

Turning to `CCCCCCCCCCCCCC/C(C(=O)O)=C(\C)C(=O)O` [CHAETOMELLIC ACID A], the results for the IC50 in test [4] and in test [2] were 34 µM and 92 µM, respectively.

As for `CCCCCCCCCCCCC(C(=O)O)C(C(=O)O)C(=O)O` (configuration not stated), in test [5], the Ratio came out at 0.66.

As to `CC(C)CCCC(C)CCCC(C)CCCC1=CCC(C(=O)O)C(C(=O)O)C1` (configuration not stated), the concentration for half-maximal inhibition (IC50) in test [1] and in test [2] was over 1000 µM in each case.

Molecule `COC(=O)C1CC=C(CCCC(C)CCCC(C)CCCC(C)C)CC1C(=O)OC` (configuration not stated) yielded an IC50 in test [2] of over 1000 µM.

Take `C=C1CC(=O)OC1=O` [ITACONIC ANHYDRIDE]: the IC50 in test [1] and in test [2] was over 1000 µM each time.

In the case of `CC(C)=CCC/C(C)=C/CCC1=CCC2C(=O)OC(=O)C2C1` (configuration not stated) [listing 2 of 2 here], the figures for the IC50 in test [6] and in test [7] were 9 µM and 503 µM, respectively.
